# Test results from PubChem BioAssay AID504382 (The Scripps Research Institute Molecular Screening Center, 2011).
# Out of some 2,500 compounds screened, about 460 (18%) were called active. Only a sample is shown. A number with no mark means an inactive call.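 Rule for the calls: active = mean activation above a cutoff of low control average plus 3 SD from the earlier screen (cut at about 12% in these data); inactive = the rest.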
# Test: compound fluorescence interference without thin filaments, confirmation, artefact control for cardiac RTF calcium sensitizer project, biochemical (AID 504382)
# Conditions: IANBD fluorescence interference counterscreen, buffer, EC20 Ca2+; at 7.2 µM; stronger effect = higher value; scaled: EC20 calcium 0, EC100 calcium 100
# How it was run: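 Medium: MOPS buffer, 190 mM, with KCl, MgCl2, EGTA, NTA, DTT, pH 7.20; Dosing: one dose of 7.2 µM, 0.7% DMSO; Probe or stimulus: calcium at EC20 level, 0.472 mM final; Incubation: 15 min, 25 °C; Evaluation: compound fluorescence interference relative to control well signal range; Signal: fluorescence, 480/540 nm.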
row,SMILES,fluorescence artifact activation
1,CN(CC(=O)Nc1ccccc1Cl)C(=O)c1cc(=O)[nH]c2ccccc12,17.4% (active)
2,COc1cc(/C=C/C(=O)/C=C(O)/C=C/c2ccc(O)c(OC)c2)ccc1O,110% (active)
3,CC(=O)Nc1ccccc1,-0.1%
4,O=C(CSCc1c(F)cccc1Cl)Nc1ccccc1C(=O)N1CCOCC1,2.06%
5,Cc1ccc(Cn2nc(C)c(NC(=O)C3(C)CC3(Br)Br)c2C)cc1 (stereo unspecified),6.32%
6,O=C(Nc1ccc(S(=O)(=O)Nc2ncccn2)cc1)c1nn(Cc2ccccc2)c(=O)c2ccccc12,303% (active)
7,CCN(CC)c1ccc(/C=C2\C(=O)c3ccc(C(=O)O)cc3C2=O)cc1,8.82%
8,CN1CC=C2C(C#N)=C(N)C(C#N)(C#N)C(CCc3ccccc3)C2C1 (stereo unspecified),12.7% (active)
9,CCOC(=O)C1=C(C)NC(C)=C(C(=O)OCC)C1c1ccco1,0.15%
10,COC(=O)c1ccc(CS(=O)(=O)c2ccc(F)cc2)o1,0.08%
11,Cc1ccc(-c2nc(N)n(C(=O)c3cccnc3)n2)cc1,57.1% (active)
12,C=COc1ccc(N2C(=O)c3ccccc3OC2C)cc1 (stereo unspecified),2.14%
13,CC(=O)c1cc(NC(=O)c2ccc(Cl)cc2)c(=O)oc1/C=C/N(C)C,0.02%
14,Cc1ccc(NC(=O)c2cc(C(=O)c3cc(Cl)ccc3O)cn(-c3ccc(C)cc3)c2=O)cc1,3.68%
15,O=C(Nc1ccccc1)NC1CS(=O)(=O)CC1O (stereo unspecified),32.8% (active)
16,COc1cc(OC)c(NC(=O)c2cc3ccccc3cc2O)cc1Cl,0.48%
17,COc1ccc(CC(=O)N(C)Cc2cccc(F)c2)cc1S(=O)(=O)N1CCOCC1,0.26%
18,Nc1ccc2c3c(cccc13)C(=O)N(c1ccccc1)C2=O,0.18%
19,Cc1ccc(N=Nc2c(O)n(CN3CCOCC3)c3ccccc23)cc1,4.5%
20,COC(=O)c1ccc(NC(=O)c2snnc2-c2ccccc2)cc1,1.82%
21,O=C(Cn1cnc2ccccc2c1=O)c1ccc(Br)cc1,102% (active)

row,SMILES,fluorescence artifact activation
1,CCOC(=O)CC1=NS(=O)(=O)c2ccccc2N1,2.81%
2,O=C(Nc1ccccc1OC(=O)c1ccccc1)c1ccccc1,45% (active)
3,O=C(c1cccc(F)c1)N1CCN(C(=O)c2cc(-c3ccc(Cl)cc3Cl)on2)CC1,0.33%
4,CN1CCc2c(sc3nc(SCC(N)=O)n(-c4ccccc4)c(=O)c23)C1,-0.02%
5,CCOC(=O)Cc1csc(NC(=O)c2sc3nc4cc(C)ccc4cc3c2N)n1,19% (active)
6,Cc1cc(C=C2C(=O)c3ccccc3C2=O)c(C)n1-c1ccc(Cl)cc1,-0.07%
7,O=C(COc1ccccc1Cl)N1CCN(c2ccccn2)CC1,0.24%
8,CCN1/C(=C/c2ccc3cc(C)cc(C)c3[n+]2CC)Sc2cc(C)ccc21,0.44%
9,O=C(O)c1ccc(O)c(O)c1,-0.01%
10,COC(=O)C1CSc2[nH]c(=O)sc2C1c1ccccc1 (stereo unspecified),0.07%
11,Cc1cc(NC(=O)COC(=O)C(Cc2ccccc2)NC(=O)c2ccco2)no1 (stereo unspecified),9.69%
12,COCCNC(=O)C(c1ccc(C)o1)N(Cc1ccc(F)cc1)C(=O)Cn1nnc2ccccc21 (stereo unspecified),0.43%
13,COc1ccc(OC)c(C2=C/C(=C/c3ccccn3)C(=O)O2)c1,0.07%
14,Cc1cc(NC(=O)CN2C(=O)[C@@H]3[C@H](C2=O)[C@@H]2C[C@H]3C(Br)C2Br)no1 (stereo partly specified),19.4% (active)
15,COc1cccc2c1C(=O)c1c(O)c3c(c(O)c1C2=O)C[C@](O)(C(C)=O)C[C@H]3O[C@@H]1C[C@@H](N)[C@@H](O)[C@@H](C)O1,-0.05%
16,Cc1ccccc1S(=O)(=O)Cc1ccc(C(=O)NCCN(C)Cc2ccccc2)o1,11%
17,O=C(N/N=C/c1ccc2c(c1)OCO2)/C(=C/c1ccc2c(c1)OCO2)NC(=O)c1ccccc1,0.46%
18,CC1(C)C([N+](=O)[O-])C(c2ccc(F)cc2)NC(c2ccc(F)cc2)C1[N+](=O)[O-] (stereo unspecified),-0.04%
19,CCOC(=O)Cn1c(=NC(=O)c2cc(-c3cccs3)nc3ccccc23)sc2cc(S(N)(=O)=O)ccc21,-0.11%
20,COc1ccc(N=Cc2cc3c(cc2O)OC(N)=C(C#N)C3c2ccccc2)cc1 (stereo unspecified),32.9% (active)
21,CCN(CC)c1ccc2cc(C=O)c(=O)oc2c1,5.57%

row,SMILES,fluorescence artifact activation
1,CCSc1cc(N2CCCC2)nc(-c2ccc(Cl)cc2)n1,0.62%
2,O=C(C1=C(O)C(=O)N(c2nccs2)C1c1ccccc1)c1cc2ccccc2o1 (stereo unspecified),-0.02%
3,CCC1OC23CCCCC2C(C#N)(C(=N)O3)C1(C#N)C#N (stereo unspecified),0.21%
4,CCc1ccc(Nc2n[n+](-c3ccccc3)c(-c3ccc(N(CC)CC)cc3)s2)cc1,-0.01%
5,Cc1ccc(S(=O)(=O)c2cccc(S(=O)(=O)N3CCOCC3)c2)cc1S(=O)(=O)N1CCOCC1,6.87%
6,Cc1ccc(NC(=O)c2cc(S(=O)(=O)N3CCCCC3)ccc2N2CCOCC2)cc1S(=O)(=O)N(C)C,0.83%
7,CCOc1c2ccc(C(=O)NCc3ccc(C)cc3)cc2nn1CCOC,0.08%
8,Cc1ccccc1C(=O)NCCCc1ccccc1,0.02%
9,CCN1C(=O)c2cccc3c(NC(=O)c4ccc5c(c4)OCCO5)ccc1c23,36.4% (active)
10,CC(=O)N(C(C)=O)N1C(=O)c2cccc3c(N4CCOCC4)ccc(c23)C1=O,0.01%
11,Cc1ccc(N=Cc2sc(O)c3ccccc23)c(C)c1,0.06%
12,C=CCN1C(=O)c2cccc3c(N4CCCCC4)ccc(c23)C1=O,2.88%
13,COc1ccc2c(CC(=O)N[C@@H](Cc3c[nH]c4ccccc34)C(=O)O)cc(=O)oc2c1,4.51%
14,N#CC12COC3(CCCCC3C1(C#N)C#N)OC2=N (stereo unspecified),0.14%
15,O=C(O)CN1C(=O)/C(=C\c2cn(CC(=O)N3CCOCC3)c3ccccc23)SC1=S,4.83%
16,O=C(NCC1CC1)Nc1cccc(Cl)c1,0.16%
17,COc1ccc(-c2onc3ccc(C(C)=O)cc23)cc1,5.91%
18,CCOc1cc(N(CC)CC)ccc1/C=C(/C#N)c1nc2ccccc2[nH]1,0.26%
19,Cn1nnc(NC(=S)NC(=O)/C=C/c2ccco2)n1,0.78%
